Test results: ChEMBL document CHEMBL1145443, “Thiosemicarbazones of formyl benzoic acids as novel potent inhibitors of estrone sulfatase” (J Med Chem, 2007)
Activity calls are given as the source filed them. The rule behind the calls is not given here.

Tests used:
[1] = Dissociation constant, pKa of the compound; format: physicochemical
K562 = test: Growth inhibition of K562 cells; format: functional, cell-based; details: Homo sapiens
Gallus gallus = species on record: Gallus gallus; test: Acute toxicity in chick embryo after 72 to 96 hrs by hen's fertile egg screening test; format: organism-based; details: chicken, in vivo
Summary of the method: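 Fifteen-day-old fertile hen's egg embryos received compound through the air cell. Deaths were scored 72-96 h after treatment, and an LD50 was derived in mg/kg.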

HeLa = test: Growth inhibition of HeLa cells; format: functional, cell-based; details: Homo sapiens
Steryl-sulfatase = target: T1, Steryl-sulfatase (Homo sapiens, UniProt P08842); test: (§1) Inhibition of Estrone sulfatase in human placental microsome; set-up: species or system Placenta
T1 sequence (P08842 whole entry): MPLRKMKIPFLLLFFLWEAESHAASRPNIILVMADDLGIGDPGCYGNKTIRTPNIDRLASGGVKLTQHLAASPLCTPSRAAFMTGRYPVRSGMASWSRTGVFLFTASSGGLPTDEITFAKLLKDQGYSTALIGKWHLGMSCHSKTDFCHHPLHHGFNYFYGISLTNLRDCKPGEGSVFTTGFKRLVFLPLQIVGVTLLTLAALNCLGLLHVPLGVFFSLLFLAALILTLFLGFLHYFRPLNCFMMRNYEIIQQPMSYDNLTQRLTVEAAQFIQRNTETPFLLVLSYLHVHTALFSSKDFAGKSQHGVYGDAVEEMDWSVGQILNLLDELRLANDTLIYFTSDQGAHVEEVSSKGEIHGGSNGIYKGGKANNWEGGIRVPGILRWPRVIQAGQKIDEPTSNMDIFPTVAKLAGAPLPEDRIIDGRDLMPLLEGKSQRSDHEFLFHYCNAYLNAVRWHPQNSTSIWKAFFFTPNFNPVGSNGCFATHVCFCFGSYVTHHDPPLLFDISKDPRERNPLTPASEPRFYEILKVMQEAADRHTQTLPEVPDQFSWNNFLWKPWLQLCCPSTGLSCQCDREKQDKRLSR

[2] = target: T2, Steryl-sulfatase (Homo sapiens) (UniProt P08842); test: as §1; details: Placenta
T2 sequence (whole entry): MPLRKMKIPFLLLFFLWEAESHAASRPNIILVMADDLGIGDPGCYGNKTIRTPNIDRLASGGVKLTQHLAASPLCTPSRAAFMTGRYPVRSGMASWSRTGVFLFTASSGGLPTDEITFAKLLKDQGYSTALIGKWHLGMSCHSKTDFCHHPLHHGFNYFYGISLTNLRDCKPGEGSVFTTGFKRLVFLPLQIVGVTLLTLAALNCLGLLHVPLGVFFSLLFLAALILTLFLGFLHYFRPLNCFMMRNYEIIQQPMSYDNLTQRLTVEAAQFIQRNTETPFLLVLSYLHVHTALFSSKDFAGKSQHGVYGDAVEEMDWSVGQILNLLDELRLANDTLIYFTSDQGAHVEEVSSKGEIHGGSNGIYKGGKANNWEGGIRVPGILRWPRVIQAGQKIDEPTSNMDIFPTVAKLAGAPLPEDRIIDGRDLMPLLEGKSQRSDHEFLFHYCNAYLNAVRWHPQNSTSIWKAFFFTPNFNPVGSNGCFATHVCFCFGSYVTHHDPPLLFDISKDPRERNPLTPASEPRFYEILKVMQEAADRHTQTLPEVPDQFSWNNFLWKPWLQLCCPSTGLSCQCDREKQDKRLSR

[3] = target: Estrone sulfatase (Homo sapiens); test: Activity of Estrone sulfatase in human placental microsome; details: Placenta

**Q.** With `Cc1ccc(/C=N/NC(=S)NC2CCCCC2)c(C(=O)O)c1O` as the molecule, how does the pKa [1] read?
**A.** Its pKa is 4.3.

**Q.** Which IC50 (K562) does the source give for `COc1c2c(c(O)c3c1C(=O)c1c(cc(O)c(C)c1O)C3=O)-c1c(cc(/C=N/NC(=S)NC3CCCCC3)c(C(=O)O)c1O)CC2` [MHL CYCLOHEXYLTHIOSEMICARBAZONE] here?
**A.** Its IC50 is over 50 µg/mL.

**Q.** What about the Activity (Gallus gallus) of the same molecule?
**A.** Its Activity is over 50 mg/kg.

**Q.** What about the IC50 (HeLa) of the same molecule?
**A.** Its IC50 is over 50 µg/mL.

**Q.** With `COc1cccc(/C=N/NC(=S)NC2CCCCC2)c1C(=O)O` as the molecule, how does the IC50 (Steryl-sulfatase) read?
**A.** Its IC50 is over 100 µM.

**Q.** Which IC50 (Steryl-sulfatase) does the source give for `CCCCNC(=S)N/N=C/c1cccc(C(=O)O)c1` here?
**A.** The IC50 was 58 µM.

**Q.** With `CCCCNC(=S)N/N=C/c1ccccc1C(=O)O` as the molecule, how does the Activity [2] read?
**A.** Its Activity is “inactive”.

**Q.** Which results are given for `O=C(O)c1cc(/C=N/NC(=S)NC2CCCCC2)ccc1O`?
**A.** IC50 (K562): > 50 µg/mL; Activity (Gallus gallus): > 50 mg/kg; pKa [1]: 4.2; IC50 (HeLa): > 50 µg/mL

**Q.** With `Oc1ccccc1/C=N/NC(=S)NC1CCCCC1` as the molecule, how does the pKa [1] read?
**A.** The pKa was 9.8.

**Q.** Which IC50 (Steryl-sulfatase) does the source give for `COc1ccc(/C=N/NC(=S)NC2CCCCC2)c(C(=O)O)c1OC` here?
**A.** Its IC50 is over 100 µM.

**Q.** For `COc1c(C)ccc(/C=N/NC(=S)NC2CCCCC2)c1C(=O)O`, which IC50 (Steryl-sulfatase) is on record?
**A.** Its IC50 is over 100 µM.

**Q.** With `CCCCCCNC(=S)N/N=C/c1ccccc1C(=O)O` as the molecule, how does the Activity [2] read?
**A.** Its Activity is “inactive”.

**Q.** Which pKa [1] does the source give for `S=C(N/N=C/c1cccc(-c2nnn[nH]2)c1)NC1CCCCC1` here?
**A.** Its pKa is 5.2.

**Q.** For `O=C(O)c1ccccc1/C=N/NC(=S)Nc1ccccc1`, which IC50 (Steryl-sulfatase) is on record?
**A.** Its IC50 is over 100 µM.

**Q.** Which IC50 (K562) does the source give for `O=C(O)c1ccc(O)c(/C=N/NC(=S)NC2CCCCC2)c1` here?
**A.** Its IC50 is over 50 µg/mL.

**Q.** What about the Activity (Gallus gallus) of the same molecule?
**A.** Its Activity is over 100 mg/kg.

**Q.** And the pKa [1]?
**A.** The pKa was 5.8.

**Q.** And the IC50 (HeLa)?
**A.** Its IC50 is over 50 µg/mL.

**Q.** For `OB(O)c1ccccc1/C=N/NC(=S)NC1CCCCC1`, which IC50 (Steryl-sulfatase) is on record?
**A.** The IC50 was over 100 µM.

**Q.** What about the pKa [1] of the same molecule?
**A.** The pKa was 7.7.

**Q.** Which IC50 (Steryl-sulfatase) does the source give for `O=C(O)c1ccccc1/C=N/NC(=S)NC1CC1` here?
**A.** The IC50 was over 100 µM.

**Q.** Which results are given for `O=C(O)c1cccc(/C=N/NC(=S)NC2CCCCC2)c1O`?
**A.** IC50 (K562): > 50 µg/mL; Activity (Gallus gallus): > 50 mg/kg; pKa [1]: 3.8; IC50 (HeLa): > 50 µg/mL

**Q.** With `CCCCCCNC(=S)N/N=C/c1cccc(C(=O)O)c1` as the molecule, how does the IC50 (Steryl-sulfatase) read?
**A.** Its IC50 is 12 µM.

**Q.** With `O=C(O)c1cccc(/C=N/NC(=S)NC2CCCCC2)c1` as the molecule, how does the pKa [1] read?
**A.** The pKa was 5.4.

**Q.** For `C/C(=N\NC(=S)NC1CCCCC1)c1ccccc1C(=O)O`, which IC50 (Steryl-sulfatase) is on record?
**A.** Its IC50 is over 100 µM.

**Q.** For `Oc1cccc(/C=N/NC(=S)NC2CCCCC2)c1`, which pKa [1] is on record?
**A.** The pKa was 10.2.

**Q.** With `O=C(N/N=C/c1cccc(C(=O)O)c1)NC1CCCCC1` as the molecule, how does the IC50 (Steryl-sulfatase) read?
**A.** The IC50 was over 100 µM.

**Q.** With `O=C(O)c1ccccc1/C=N/NC(=S)NC1CCCCC1` as the molecule, how does the pKa [1] read?
**A.** Its pKa is 6.4.

B1: Steryl-sulfatase (Homo sapiens), P08842 (protein)
chain: MPLRKMKIPFLLLFFLWEAESHAASRPNIILVMADDLGIGDPGCYGNKTIRTPNIDRLASGGVKLTQHLAASPLCTPSRAAFMTGRYPVRSGMASWSRTGVFLFTASSGGLPTDEITFAKLLKDQGYSTALIGKWHLGMSCHSKTDFCHHPLHHGFNYFYGISLTNLRDCKPGEGSVFTTGFKRLVFLPLQIVGVTLLTLAALNCLGLLHVPLGVFFSLLFLAALILTLFLGFLHYFRPLNCFMMRNYEIIQQPMSYDNLTQRLTVEAAQFIQRNTETPFLLVLSYLHVHTALFSSKDFAGKSQHGVYGDAVEEMDWSVGQILNLLDELRLANDTLIYFTSDQGAHVEEVSSKGEIHGGSNGIYKGGKANNWEGGIRVPGILRWPRVIQAGQKIDEPTSNMDIFPTVAKLAGAPLPEDRIIDGRDLMPLLEGKSQRSDHEFLFHYCNAYLNAVRWHPQNSTSIWKAFFFTPNFNPVGSNGCFATHVCFCFGSYVTHHDPPLLFDISKDPRERNPLTPASEPRFYEILKVMQEAADRHTQTLPEVPDQFSWNNFLWKPWLQLCCPSTGLSCQCDREKQDKRLSR
**Q.** Which Km [3] does the source give for B1 here?
**A.** Its Km is 27 µM.
